Measurements: ChEMBL document CHEMBL4152221, “Synthesis and structure-activity relationship of furoquinolinediones as inhibitors of Tyrosyl-DNA phosphodiesterase 2 (TDP2)” (Eur J Med Chem, 2018)
Active and inactive are the calls of the source.

Legend:
[1] = biological target: T1, Tyrosyl-DNA phosphodiesterase 2 (Homo sapiens) (UniProt O95551); assay: (§1) Inhibition of recombinant human TDP2 using TY18 (alpha-[32P]-cordycepin-3'-labeled) as substrate after 15 mins by PAGE analysis
T1 sequence (whole entry): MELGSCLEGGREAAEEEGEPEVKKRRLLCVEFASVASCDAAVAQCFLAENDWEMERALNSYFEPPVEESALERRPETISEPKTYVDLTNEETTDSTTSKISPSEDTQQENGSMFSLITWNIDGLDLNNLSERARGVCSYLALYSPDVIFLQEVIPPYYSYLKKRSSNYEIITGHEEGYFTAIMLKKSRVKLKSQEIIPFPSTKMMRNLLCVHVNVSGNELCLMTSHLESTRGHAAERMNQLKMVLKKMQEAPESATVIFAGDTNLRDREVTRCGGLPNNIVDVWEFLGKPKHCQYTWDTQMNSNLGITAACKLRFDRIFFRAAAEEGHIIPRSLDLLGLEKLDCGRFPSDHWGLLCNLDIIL
Method in brief: (§2)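 32P-cordycepin-3'-labeled TY18 substrate at 1 nM with 25 pM recombinant human TDP2, 15 min at room temperature. Buffer: 50 mM Tris-HCl pH 7.5, 80 mM KCl, 5 mM MgCl2, 0.1 mM EDTA, 1 mM DTT, 40 μg/mL BSA, 0.01% Tween 20. Six or eight three-fold dilutions up to 111 μM. Gel densitometry; IC50 is mean ± SD of ≥3 independent experiments. Positive control: SV-163.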

[2] = biological target: T2, Tyrosyl-DNA phosphodiesterase 2 (Homo sapiens, UniProt O95551); assay: as §1; method in brief: as §2
T2 sequence (O95551 whole entry): T1 sequence (whole entry)

[3] = biological target: T2, Tyrosyl-DNA phosphodiesterase 2; assay: Inhibition of human TDP2 expressed in TDP2 deficient chicken DT40 whole cell extracts using TY19 DNA as substrate after 15 mins by PAGE analysis
Method in brief: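 Extract from 1×10^7 TDP2-knockout DT40 cells complemented with human TDP2, lysed 15 min on ice, spun at 12000 g for 10 min, stored at -80 °C. TY19 substrate at 1 nM with 5 μg/mL extract, ±inhibitor, 15 min at room temperature in LMP2 buffer. Gel densitometry. IC50 is mean ± SD of ≥3 independent experiments.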

[4] = biological target: T1, Tyrosyl-DNA phosphodiesterase 2 (Homo sapiens); assay: Inhibition of recombinant human TDP2 at 111 uM using alpha-[32P]-cordycepin-3'-labeled TY18 as substrate after 15 mins by PAGE analysis; method in brief: as §2
[5] = biological target: T3, Tyrosyl-DNA phosphodiesterase 1 (Homo sapiens, UniProt Q9NUW8); assay: Inhibition of recombinant TDP1 (unknown origin) at 111 uM using 5'-[32P]-labeled N14Y as substrate after 15 mins by PAGE analysis
Method in brief: (§3)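 5'-32P-labeled N14Y (3'-phosphotyrosyl single-stranded oligo) at 1 nM with 10 pM recombinant TDP1, 15 min at room temperature. Three-fold dilutions up to 111 μM. Gels scanned and quantified by densitometry. Positive control: AM-8-3.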

[6] = biological target: T4, DNA topoisomerase 1 (Homo sapiens) (UniProt P11387); assay: Inhibition of Top1 (unknown origin) assessed as decrease in relaxation of supercoiled pBR322 DNA at 25 uM
T4 sequence (whole entry): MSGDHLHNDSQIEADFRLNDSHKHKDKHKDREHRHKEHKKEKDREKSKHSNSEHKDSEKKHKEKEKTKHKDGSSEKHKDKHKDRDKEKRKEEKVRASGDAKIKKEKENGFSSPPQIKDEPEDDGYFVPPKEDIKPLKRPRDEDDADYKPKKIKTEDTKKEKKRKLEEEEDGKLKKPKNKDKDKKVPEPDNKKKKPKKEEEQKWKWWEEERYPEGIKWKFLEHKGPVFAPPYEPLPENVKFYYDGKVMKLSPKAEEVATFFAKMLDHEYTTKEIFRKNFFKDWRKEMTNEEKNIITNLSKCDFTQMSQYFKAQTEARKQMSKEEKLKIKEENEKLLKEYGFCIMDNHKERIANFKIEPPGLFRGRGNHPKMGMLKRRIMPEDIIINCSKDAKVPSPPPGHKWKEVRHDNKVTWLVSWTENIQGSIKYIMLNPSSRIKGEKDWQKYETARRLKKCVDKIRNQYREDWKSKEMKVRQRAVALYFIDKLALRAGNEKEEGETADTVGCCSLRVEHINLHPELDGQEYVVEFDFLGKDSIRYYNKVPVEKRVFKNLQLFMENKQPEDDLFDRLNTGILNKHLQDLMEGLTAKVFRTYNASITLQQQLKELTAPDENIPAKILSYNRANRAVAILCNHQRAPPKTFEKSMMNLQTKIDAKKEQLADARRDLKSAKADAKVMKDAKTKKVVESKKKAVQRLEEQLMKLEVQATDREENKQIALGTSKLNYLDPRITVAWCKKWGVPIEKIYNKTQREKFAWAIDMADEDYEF
Method in brief: (§4)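 Supercoiled pBR322 plasmid incubated with TOP1 or TOP2 enzyme, with or without test compound at 25 μM. Relaxed and supercoiled forms separated on agarose gel. Positive controls: camptothecin for TOP1, etoposide for TOP2.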

Homo sapiens = species: Homo sapiens; assay: Inhibition of Top2 (unknown origin) assessed as decrease in relaxation of supercoiled pBR322 DNA at 25 uM; method in brief: as §4
[7] = biological target: DNA topoisomerase 2-alpha (Homo sapiens) (UniProt P11388); assay: Poisoning activity at Top2alpha in human CCRF-CEM cells assessed as TOP2-DNA covalent cleavage complex up to 100 uM after 2 hrs by Western blot analysis based ICE assay; type: cell-based
Method in brief: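 ICE assay: 60×10^5 CCRF-CEM cells exposed to compound for 2 h, then lysed in 1% Sarkosyl to detect TOP2–DNA covalent cleavage complexes. Etoposide at 10 and 50 μM served as positive control, with one lane co-treated with 10 μM etoposide.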

[8] = biological target: T3, Tyrosyl-DNA phosphodiesterase 1; assay: Inhibition of recombinant TDP1 (unknown origin) using 5'-[32P]-labeled N14Y as substrate after 15 mins by PAGE analysis; method in brief: as §3
[9] = biological target: DNA topoisomerase 2-alpha (Homo sapiens) (UniProt P11388); assay: Poisoning activity at Top2alpha in human CCRF-CEM cells assessed as TOP2-DNA covalent cleavage complex up to 50 uM after 2 hrs by Western blot analysis based ICE assay; type: cell-based
Method in brief: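 60×10^5 CCRF-CEM cells treated 2 h with compound at 10 or 50 μM, alone or combined with 10 μM etoposide, then lysed in 1% Sarkosyl. TOP2-DNA covalent complexes detected by ICE assay. Etoposide at 10 and 50 μM served as positive control.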

T3 sequence (Q9NUW8 whole entry): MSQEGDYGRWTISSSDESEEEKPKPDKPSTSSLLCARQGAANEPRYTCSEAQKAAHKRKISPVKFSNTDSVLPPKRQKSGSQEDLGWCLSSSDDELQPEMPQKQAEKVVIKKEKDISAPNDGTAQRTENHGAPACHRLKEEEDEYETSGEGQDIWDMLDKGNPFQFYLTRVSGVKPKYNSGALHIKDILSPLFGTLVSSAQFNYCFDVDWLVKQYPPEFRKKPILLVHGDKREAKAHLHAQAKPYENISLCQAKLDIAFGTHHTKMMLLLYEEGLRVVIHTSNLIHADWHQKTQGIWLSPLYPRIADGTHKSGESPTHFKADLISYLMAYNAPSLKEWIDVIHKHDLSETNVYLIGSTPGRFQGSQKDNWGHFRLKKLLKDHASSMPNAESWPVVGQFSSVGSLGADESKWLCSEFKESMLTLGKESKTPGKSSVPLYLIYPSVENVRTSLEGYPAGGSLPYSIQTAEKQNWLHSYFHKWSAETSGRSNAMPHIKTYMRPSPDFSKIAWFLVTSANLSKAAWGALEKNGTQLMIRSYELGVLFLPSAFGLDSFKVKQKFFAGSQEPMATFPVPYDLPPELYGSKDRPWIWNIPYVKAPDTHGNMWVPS
Chain of DNA topoisomerase 2-alpha (Homo sapiens) (P11388 whole entry): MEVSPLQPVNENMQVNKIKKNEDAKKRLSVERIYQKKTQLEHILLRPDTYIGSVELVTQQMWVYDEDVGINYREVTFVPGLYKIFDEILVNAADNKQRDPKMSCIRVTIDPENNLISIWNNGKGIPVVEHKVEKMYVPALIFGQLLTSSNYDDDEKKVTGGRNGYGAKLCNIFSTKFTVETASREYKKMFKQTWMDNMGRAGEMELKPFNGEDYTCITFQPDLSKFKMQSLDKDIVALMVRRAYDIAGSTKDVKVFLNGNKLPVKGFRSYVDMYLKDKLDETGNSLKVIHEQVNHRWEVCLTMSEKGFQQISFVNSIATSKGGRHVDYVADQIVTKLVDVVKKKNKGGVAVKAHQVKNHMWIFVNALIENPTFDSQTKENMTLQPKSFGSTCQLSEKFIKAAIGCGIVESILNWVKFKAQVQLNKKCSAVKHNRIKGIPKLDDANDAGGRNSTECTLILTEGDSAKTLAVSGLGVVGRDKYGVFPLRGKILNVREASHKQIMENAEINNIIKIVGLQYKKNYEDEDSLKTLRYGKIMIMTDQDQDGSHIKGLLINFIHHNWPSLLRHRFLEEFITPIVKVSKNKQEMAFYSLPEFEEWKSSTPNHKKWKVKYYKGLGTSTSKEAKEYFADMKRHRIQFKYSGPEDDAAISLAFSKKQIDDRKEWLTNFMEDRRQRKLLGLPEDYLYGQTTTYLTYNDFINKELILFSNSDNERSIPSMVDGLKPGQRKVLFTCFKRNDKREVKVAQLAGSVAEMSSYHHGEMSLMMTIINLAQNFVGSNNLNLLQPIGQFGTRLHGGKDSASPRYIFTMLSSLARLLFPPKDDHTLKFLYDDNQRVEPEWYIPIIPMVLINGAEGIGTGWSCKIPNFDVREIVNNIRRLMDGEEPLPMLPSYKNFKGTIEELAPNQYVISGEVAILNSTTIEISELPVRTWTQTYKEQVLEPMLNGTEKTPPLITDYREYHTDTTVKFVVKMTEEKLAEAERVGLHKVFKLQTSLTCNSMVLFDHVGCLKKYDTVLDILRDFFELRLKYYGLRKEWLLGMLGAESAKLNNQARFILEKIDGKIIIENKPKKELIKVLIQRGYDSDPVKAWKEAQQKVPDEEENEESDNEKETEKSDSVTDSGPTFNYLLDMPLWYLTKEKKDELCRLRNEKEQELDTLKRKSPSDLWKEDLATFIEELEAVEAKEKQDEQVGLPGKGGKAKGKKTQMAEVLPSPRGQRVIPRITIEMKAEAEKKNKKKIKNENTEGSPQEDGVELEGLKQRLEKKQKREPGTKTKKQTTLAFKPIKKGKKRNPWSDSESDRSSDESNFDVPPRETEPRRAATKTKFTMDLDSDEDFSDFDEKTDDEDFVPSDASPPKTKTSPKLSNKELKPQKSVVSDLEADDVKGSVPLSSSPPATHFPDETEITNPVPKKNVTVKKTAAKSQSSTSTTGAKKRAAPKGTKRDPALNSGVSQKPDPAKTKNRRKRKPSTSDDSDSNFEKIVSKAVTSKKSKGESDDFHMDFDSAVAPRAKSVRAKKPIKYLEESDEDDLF

Row | inhibition [1] | IC50 [2] [µM] | IC50 [3] [µM] | inhibition [4] [%] | inhibition [5] | inhibition [6] | inhibition (Homo sapiens) | IC50 [8] [µM] | SMILES | Activity [7] | Activity [9]
1 | Dose-dependent effect | 18 | 10 | 100 | inactive |  |  |  | Cc1oc2c(c1C(=O)Oc1ccccc1)C(=O)c1ncccc1C2=O |  | 
2 | Dose-dependent effect | 29 | 8.8 | 100 | inactive |  |  |  | Cc1oc2c(c1C(=O)Oc1cccc(O)c1)C(=O)c1ncccc1C2=O |  | 
3 | Dose-dependent effect | 7.6 | 6.6 | 100 | inactive |  |  |  | Cc1oc2c(c1C(=O)Oc1ccccc1O)C(=O)c1ncccc1C2=O |  | 
4 |  | 22 | 24 |  |  |  |  | 38 | COC(=O)c1sccc1OC(=O)c1c(C)oc2c1C(=O)c1ncccc1C2=O |  | 
5 | Dose-dependent effect |  |  | 100 |  |  |  |  | N#Cc1ccc2cc3c(=O)[nH]c(=O)nc-3n(-c3cccc(-c4nnn[nH]4)c3)c2c1 |  | 
6 | Dose-dependent effect | 1.9 | 2.1 | 100 | inactive | inactive | inactive |  | CCOC(=O)c1noc2c1C(=O)c1cccnc1C2=O |  | inactive
7 | Dose-dependent effect | 20 | 9.8 | 100 | inactive |  |  |  | Cc1oc2c(c1C(=O)OCCO)C(=O)c1ncccc1C2=O |  | 
8 |  | 28 |  |  |  |  |  | 48 | Cc1oc2c(c1C(=O)Oc1ccc([N+](=O)[O-])cc1)C(=O)c1ncccc1C2=O |  | 
9 | Dose-dependent effect | 3.3 | 3.1 | 100 | inactive | inactive | inactive |  | CCOC(=O)c1noc2c1C(=O)c1ncccc1C2=O |  | 

Row | SMILES | inhibition [1] | IC50 [2] [µM] | IC50 [3] [µM] | inhibition [4] [%] | inhibition [5] | inhibition [6] | inhibition (Homo sapiens) | IC50 [8] [µM] | Activity [7] | Activity [9]
10 | CCOC(=O)c1c(C)oc2c1C(=O)c1ncccc1C2=O |  | 11 | 22 |  | inactive | inactive | inactive |  | inactive | 
11 | Cc1oc2c(c1C(=O)OCCCCO)C(=O)c1ncccc1C2=O |  | 26 | 12 |  | inactive |  |  |  |  | 
12 | Cc1oc2c(c1C(=O)OC[C@@H](O)CO)C(=O)c1ncccc1C2=O | Dose-dependent effect | 12 | 14 | 100 | inactive |  |  |  |  | 
13 | Cc1oc2c(c1C(=O)OCCCO)C(=O)c1ncccc1C2=O | Dose-dependent effect | 17 | 11 | 100 | inactive |  |  |  |  | 
14 | CC(=O)c1c(C)oc2c1C(=O)c1ncccc1C2=O |  | 35 | 36 |  | inactive |  |  |  |  | 
